The results in this text go back to ChEMBL document CHEMBL3286272, “Synthesis, biological, and biophysical studies of DAG-indololactones designed as selective activators of RasGRP” (Bioorg Med Chem, 2014).

One may read the Ki as the dissociation constant of the complex between target and ligand, obtained from inhibition or displacement.

For assay [1], the target named is Protein kinase C (PKC) (Homo sapiens) (UniProt O94806+P41743+P17252+P05129+Q05655+P05771+Q05513+Q02156+P24723+Q15139+Q04759). Nature of the assay: Activation of PKC in human Ramos cells assessed as PKD1 phosphorylation at S744/S748 at 10000 nM after 30 mins by Western blot analysis. It is filed as cell-based. Summed up: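 Ramos cells in RPMI-1640 with 10% FBS and 1% L-glutamine, plated at 300,000 cells/ml, were exposed after 24 h to 0.01, 0.1, 1 and 10 μM compound for 30 min. Lysates were made in PBS with 0.5% Triton X-100 and sonicated. 7.5 μg protein was run on 10% Tris-glycine gels, blotted to nitrocellulose, probed overnight with phospho-specific primary antibodies and detected by ECL.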
For orientation: A western blot detects proteins with antibodies after separation by electrophoresis.

The species named for the next assay is Homo sapiens. Nature of the assay: Selectivity ratio of Ki for recombinant human PKC-epsilon to Ki for recombinant human GFP-tagged RasGRP3.
Assay [2] deals with T1, Protein kinase C epsilon type (Homo sapiens, UniProt Q02156).
T1 sequence (Q02156 whole entry): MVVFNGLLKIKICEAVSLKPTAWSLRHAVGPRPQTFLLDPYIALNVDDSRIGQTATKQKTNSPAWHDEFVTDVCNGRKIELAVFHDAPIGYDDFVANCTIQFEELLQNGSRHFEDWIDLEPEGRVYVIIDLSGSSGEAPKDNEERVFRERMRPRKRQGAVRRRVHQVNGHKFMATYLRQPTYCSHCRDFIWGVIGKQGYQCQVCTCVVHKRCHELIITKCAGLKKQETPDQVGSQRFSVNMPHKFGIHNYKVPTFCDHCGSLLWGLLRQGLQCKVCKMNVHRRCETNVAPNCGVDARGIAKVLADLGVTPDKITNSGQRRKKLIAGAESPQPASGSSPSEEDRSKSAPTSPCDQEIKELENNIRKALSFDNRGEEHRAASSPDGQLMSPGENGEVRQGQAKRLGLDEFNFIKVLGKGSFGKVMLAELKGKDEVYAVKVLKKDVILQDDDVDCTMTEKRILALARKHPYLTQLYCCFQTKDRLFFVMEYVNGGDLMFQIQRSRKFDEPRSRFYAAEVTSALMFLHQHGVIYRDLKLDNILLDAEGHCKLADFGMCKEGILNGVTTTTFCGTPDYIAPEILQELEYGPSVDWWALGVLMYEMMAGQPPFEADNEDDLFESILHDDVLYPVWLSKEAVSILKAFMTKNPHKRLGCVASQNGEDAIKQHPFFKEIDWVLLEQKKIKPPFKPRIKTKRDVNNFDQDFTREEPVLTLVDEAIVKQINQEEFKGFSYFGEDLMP
Nature of the assay: Displacement of [3H]PDBu from recombinant human PKC-epsilon after 5 mins by scintillation counting analysis in presence of phosphatidylserine. Summed up:
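[3H]PDBu binding competition with 100 μg/ml phosphatidylserine present; PKCα and RasGRP1-C1 assayed at 37°C for stability. Values are mean ± SEM of triplicate independent experiments.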
(In general: In a radioligand displacement assay an active substance lowers the binding of a labelled ligand.)

Assay [3] addresses T2, Ras guanyl-releasing protein 3 (Homo sapiens) (UniProt Q8IV61).
T2 sequence (whole entry): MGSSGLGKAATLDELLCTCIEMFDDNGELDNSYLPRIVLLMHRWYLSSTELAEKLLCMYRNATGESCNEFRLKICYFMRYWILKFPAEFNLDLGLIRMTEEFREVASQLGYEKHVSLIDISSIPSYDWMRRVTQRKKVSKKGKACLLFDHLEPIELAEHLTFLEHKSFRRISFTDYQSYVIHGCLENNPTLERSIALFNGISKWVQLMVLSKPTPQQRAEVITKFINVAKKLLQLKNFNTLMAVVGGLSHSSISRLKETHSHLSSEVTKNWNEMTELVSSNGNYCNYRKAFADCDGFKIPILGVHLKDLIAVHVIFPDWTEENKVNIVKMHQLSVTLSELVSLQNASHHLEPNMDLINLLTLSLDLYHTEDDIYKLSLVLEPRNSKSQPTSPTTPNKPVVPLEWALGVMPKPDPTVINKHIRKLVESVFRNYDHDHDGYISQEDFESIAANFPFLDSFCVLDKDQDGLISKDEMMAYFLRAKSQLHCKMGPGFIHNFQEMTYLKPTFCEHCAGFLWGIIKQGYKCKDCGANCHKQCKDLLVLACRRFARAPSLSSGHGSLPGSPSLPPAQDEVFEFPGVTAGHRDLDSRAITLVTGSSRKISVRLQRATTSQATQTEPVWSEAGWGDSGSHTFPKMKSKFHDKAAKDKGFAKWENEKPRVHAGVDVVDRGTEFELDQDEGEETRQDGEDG
Nature of the assay: Binding affinity to recombinant human GFP-tagged RasGRP3 expressed in human LNCAP cells assessed as induction of protein translocation from plasma membrane to internal membrane at 10000 nM after 2 to 10 mins by confocal microscopic analysis. It is filed as cell-based. The gist of the method: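 LNCaP cells were transiently transfected with human GFP-PKCδ or GFP-RasGRP3 and imaged 24 h later by live confocal microscopy (488 nm excitation) every 30 s for 30 min after 10 μM ligand. Distribution was assessed from representative images. n = 3–6.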

For assay [4], the target named is Protein kinase C alpha type (Homo sapiens, UniProt P17252). Nature of the assay: Binding affinity to recombinant human GFP-tagged PKC-alpha expressed in CHOK1 cells assessed as induction of protein translocation from plasma membrane to internal membrane at 10000 nM after 2 to 5 mins by confocal microscopic analysis. It is filed as cell-based. The following applies: CHO-K1. Summed up:
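CHO-K1 cells were transiently transfected with human GFP-PKCα and imaged live by confocal microscopy 24 h later (488 nm excitation, 500–530 nm emission) every 30 s for 30 min after 10 μM ligand. Membrane/cytoplasm intensity ratio from 4 μm2 regions was normalized to time 0. n = 3–6.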

The target in assay [5] is T2, Ras guanyl-releasing protein 3 (Homo sapiens). Nature of the assay: Activation of RasGRP3 (unknown origin) overexpressed in HEK293 cells assessed as ERK1/2 phosphorylation at 1 to 10 uM after 30 mins by Western blot analysis. It counts as cell-based.

Molecules are shown by their SMILES. Activity calls are given as the source filed them. The rule behind the calls is not given here.

As to `CCCC(CCC)C(=O)OCC1(CO)C/C(=C\c2cccc3c2ccn3C)C(=O)O1` (configuration not stated), the outcome in assay [1] and in assay [3] was Active. The Ratio Ki in the assay listed under Homo sapiens is 9. Moreover, the Ki in assay [2] stood at 14.6 nM.
Take `CCCC(CCC)C(=O)OCC1(CO)C/C(=C\c2ccc3ccn(C)c3c2)C(=O)O1` (configuration not stated): the outcome in assay [1], in assay [4] and in assay [3] was Active. The Ratio Ki in the assay filed under Homo sapiens amounted to 6.6. Also, in assay [2], the Ki came out at 8.08 nM.
Take `CCCC(CCC)C(=O)OCC1(CO)C/C(=C\c2ccc3c(ccn3C)c2)C(=O)O1` (configuration not stated): the result in assay [1] and in assay [3] was Active. Moreover, the Ratio Ki in the assay filed under Homo sapiens was 6.4. Moreover, the Ki in assay [2] came out at 2.17 nM.
In the case of `CCCC(CCC)C(=O)OCC1(CO)C/C(=C\c2cccc3ccn(C)c23)C(=O)O1` (configuration not stated), the result in assay [1] and in assay [3] was Active. Further, the Ratio Ki in the assay listed under Homo sapiens amounted to 11. Also, the Ki in assay [2] worked out at 11.7 nM.
On to `CCCC(CCC)C(=O)OCC1(CO)C/C(=C\c2cn(C)c3ccccc23)C(=O)O1` (configuration not stated), for which the outcome in assay [1], in assay [5] and in assay [3] was Active. For the same compound, in the assay filed under Homo sapiens, the Ratio Ki turned out to be 64. The Ki in assay [2] was found to be 21.1 nM.
